According to ChEMBL document CHEMBL4118249, “Discovery and Identification of Small Molecules as Methuosis Inducers with in Vivo Antitumor Activities” (J Med Chem, 2018):
Active and inactive are the calls of the source. The rule behind the calls is not given here.

Tests used:
Mus musculus [1] = assay: Toxicity in ICR mouse assessed as effect on AST level in serum at 20 mg/kg, iv administered once daily for 12 days; assay type: organism-based; details: in vivo, 288 h
Summary of the method: (§1)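 Healthy ICR mice dosed at 20 mg/kg for 12 days; normal tissues examined for vacuoles, body weight and blood chemistry assessed.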

Mus musculus [2] = assay: Toxicity in ICR mouse assessed as body weight loss at 20 mg/kg, iv administered once daily for 12 days; assay type: organism-based; details: in vivo, 288 h; summary of the method: as §1
Mus musculus [3] = assay: Toxicity in ICR mouse assessed as effect on ALT level in serum at 20 mg/kg, iv administered once daily for 12 days; assay type: organism-based; details: in vivo, 288 h; summary of the method: as §1
Mus musculus [4] = assay: Induction of vacuolization in ICR mouse at 20 mg/kg, iv administered once daily for 12 days measured post last dose by H and E staining based light microscopic method; assay type: organism-based; details: in vivo, 288 h; summary of the method: as §1
MDA-MB-231 [5] = assay: Induction of methuosis in human MDA-MB-231 cells assessed as macropinocytosis at 2 uM after 12 hrs by lucifer yellow CH staining based phase contrast fluorescent microscopic analysis; assay type: functional, cell-based
Summary of the method: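 MDA-MB-231 incubated with 2 µM compound and Lucifer yellow together for 12 h, PBS-washed, imaged by phase contrast and confocal fluorescence.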

MDA-MB-231 [6] = assay: Induction of methuosis in human MDA-MB-231 cells assessed as late endosomal marker Rab7 on vacuole membranes at 2 uM after 12 hrs by anti-Rab7 staining based immunofluorescent microscopic analysis
MDA-MB-231 [7] = assay: Induction of mitochondria originated vacuolization in human MDA-MB-231 cells at 2 uM after 12 hrs by Mito-tracker red staining based phase contrast fluorescent microscopic analysis; assay type: functional, cell-based
Summary of the method: (§2)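 MDA-MB-231 attached overnight on glass-bottom dishes, treated with DMSO or 2 µM for 12 h, then loaded with ER-tracker or Mito-tracker Red; phase-contrast and confocal fluorescence imaging.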

MDA-MB-231 [8] = assay: Antitumor activity against human MDA-MB-231 cells xenografted in iv dosed Balb/c nude mouse assessed as tumor growth inhibition administered once daily for 13 days measured 6 hrs post last dose; assay type: functional, organism-based
Summary of the method: (§3)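 Female BALB/c nude mice (4–6 weeks) injected subcutaneously with 5×10^6 MDA-MB-231 cells; at ~100 mm3 (length×width²×0.5) randomized (n = 6) and dosed iv by tail vein once daily at 5 or 20 mg/kg in 10% Kolliphor HS 15 in saline, or vehicle; tumor volume and weight measured daily; tumors excised 6 h after final dose, H&E stained.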

MDA-MB-231 [9] = assay: Induction of methuosis in human MDA-MB-231 cells assessed as increase in vacuole formation at 2 uM after 12 to 24 hrs by optical microscopic analysis; assay type: functional, cell-based
Summary of the method: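 MDA-MB-231 treated with 2 µM and inspected by optical microscopy at successive times (12, 24, 48 h) for vesicle accumulation and vacuole fusion.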

MDA-MB-231 [10] = assay: Induction of methuosis in human MDA-MB-231 cells xenografted in Balb/c nude mouse assessed as vacuole formation in tumor at 20 mg/kg, iv administered once daily for 13 days measured 6 hrs post last dose by H and E staining based light microscopic method; assay type: functional, organism-based; summary of the method: as §3
MDA-MB-231 [11] = assay: Antiproliferative activity against human MDA-MB-231 cells at 2 uM after 48 hrs in presence of autophagy inhibitor 3-MA by MTS assay; assay type: functional, cell-based
Summary of the method: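 MDA-MB-231 given DMSO, 1 mM 3-MA, 2 µM compound, or the combination for 48 h; viability by MTS, means ± SD of triplicate samples.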

MDA-MB-231 [12] = assay: Induction of apoptosis in human MDA-MB-231 cells assessed as caspase-3 activation at 0.5 to 4 uM after 24 hrs; assay type: functional, cell-based
Summary of the method: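 After 24 h exposure to DMSO, graded compound concentrations or staurosporine, MDA-MB-231 cells were harvested, lysed and caspase 3 activity measured with a commercial activity kit.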

MDA-MB-231 [13] = assay: Induction of apoptosis in human MDA-MB-231 cells assessed as PARP cleavage at 0.5 to 4 uM after 24 hrs by Western blot analysis; assay type: functional, cell-based
Summary of the method: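 MDA-MB-231 treated 24 h with DMSO, graded compound concentrations or staurosporine; lysed, equal protein separated by 10–15% SDS-PAGE, PVDF transfer, probed for PARP and cleaved PARP, ECL detection.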

MDA-MB-231 [14] = assay: Induction of endoplasmic reticulum originated vacuolization in human MDA-MB-231 cells assessed as endoplasmic reticulum swelling at 2 uM after 12 hrs by uranyl acetate or lead citrate staining based transmission electron microscopic analysis; assay type: functional, cell-based
Summary of the method: (§4)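 MDA-MB-231 given DMSO or 2 µM for 12 h; fixed in 2.5% glutaraldehyde (0.1 M PBS pH 7.4, 4 °C, 3 h), post-fixed 1% OsO4, ethanol-dehydrated, Spurr's resin embedded; 70 nm sections stained with uranyl acetate or lead citrate, viewed by TEM for organelle swelling.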

MDA-MB-231 [15] = assay: Induction of mitochondria originated vacuolization in human MDA-MB-231 cells assessed as mitochondrial swelling at 2 uM after 12 hrs by uranyl acetate or lead citrate staining based transmission electron microscopic analysis; assay type: functional, cell-based; summary of the method: as §4
MDA-MB-231 [16] = assay: Antiproliferative activity against human MDA-MB-231 cells at 2 uM after 48 hrs in presence of necrosis inhibitor necrostatin-1 by MTS assay; assay type: functional, cell-based
Summary of the method: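 MDA-MB-231 given DMSO, 50 µM necrostatin-1, 2 µM compound, or combinations for 48 h; viability by MTS, means ± SD of triplicate samples.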

MDA-MB-231 [17] = assay: Induction of methuosis in human MDA-MB-231 cells assessed as increase in vacuole formation at 2 uM after 24 hrs in presence of pan-caspase inhibitor Z-VAD-FMK by optical microscopic analysis; assay type: functional, cell-based
Summary of the method: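 Optical microscopy of MDA-MB-231 after 24 h with DMSO, 100 µM Z-VAD-FMK, 2 µM compound, or both.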

MDA-MB-231 [18] = assay: Induction of methuosis in human MDA-MB-231 cells assessed as increase in vacuole formation at 2 uM after 24 hrs in presence of necrosis inhibitor necrostatin-1 by optical microscopic analysis; assay type: functional, cell-based
Summary of the method: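 Optical microscopy of MDA-MB-231 after 24 h with DMSO, 50 µM necrostatin-1, 2 µM compound, or both.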

MDA-MB-231 [19] = assay: Induction of methuosis in human MDA-MB-231 cells assessed as macropinocytosis at 2 uM after 12 hrs by lyso-tracker red staining based phase contrast fluorescent microscopic analysis; assay type: functional, cell-based
Summary of the method: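 MDA-MB-231 treated 2 µM for 12 h, then loaded with Lyso-tracker Red; phase-contrast and confocal fluorescence imaging.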

MDA-MB-231 [20] = assay: Induction of endoplasmic reticulum originated vacuolization in human MDA-MB-231 cells at 2 uM after 12 hrs by ER-tracker staining based phase contrast fluorescent microscopic analysis; assay type: functional, cell-based; summary of the method: as §2
MDA-MB-231 [21] = assay: Antiproliferative activity against human MDA-MB-231 cells at 2 uM after 48 hrs in presence of pan-caspase inhibitor Z-VAD-FMK by MTS assay; assay type: functional, cell-based
Summary of the method: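 Cells pretreated 1 h with 100 µM Z-VAD-FMK, then 2 µM compound (0.1 µM staurosporine as comparator) alone or combined for 48 h; MTS viability, means ± SD of triplicates.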

MDA-MB-231 [22] = assay: Induction of methuosis in human MDA-MB-231 cells assessed as increase in vacuole formation at 2 uM after 24 hrs in presence of autophagy inhibitor 3-MA by optical microscopic analysis; assay type: functional, cell-based
Summary of the method: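 Optical microscopy of MDA-MB-231 after 24 h with DMSO, 1 mM 3-MA, 2 µM compound, or both.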

MDA-MB-231 [23] = assay: Antiproliferative activity against human MDA-MB-231 cells after 48 hrs by crystal violet staining based microscopic method; assay type: functional, cell-based
Summary of the method: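 MDA-MB-231 seeded, cultured 12 h, medium refreshed, then exposed to 0.1% DMSO or graded compound concentrations for 48 h; fixed in 4% paraformaldehyde 15 min at room temperature, stained with crystal violet, examined by optical microscopy and quantified.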

[24] = Half life in Balb/c nude mouse at 1 mg/kg, iv; assay type: ADME, organism-based; details: in vivo
SK-MEL-28 = assay: Antiproliferative activity against human SK-MEL-28 cells after 48 hrs by MTS assay; assay type: functional, cell-based; details: SK-MEL-28, 48 h
MDA-MB-231 [25] = assay: Induction of methuosis in human MDA-MB-231 cells assessed as increase in vacuole formation at 10 uM after 24 hrs by phase contrast microscopic analysis relative to control; assay type: functional
MDA-MB-231 [26] = assay: Antitumor activity against human MDA-MB-231 cells xenografted in Balb/c nude mouse assessed as tumor growth inhibition at 20 mg/kg, iv administered once daily for 13 days measured 6 hrs post last dose relative to control; assay type: functional; details: MDA-MB-231, iv, read-out: TGI; summary of the method: as §3
MCF7 = assay: Antiproliferative activity against human MCF7 cells after 48 hrs by MTS assay; assay type: functional, cell-based; details: MCF7, 48 h
[27] = Clearance in Balb/c nude mouse at 1 mg/kg, iv; assay type: ADME, organism-based; details: in vivo
A549 = assay: Antiproliferative activity against human A549 cells after 48 hrs by MTS assay; assay type: functional, cell-based; details: A549, 48 h
MCF-10A = assay: Cytotoxicity against human MCF10A cells assessed as reduction in cell viability after 48 hrs by MTS assay; assay type: cell-based
A-375 = assay: Antiproliferative activity against human A375 cells after 48 hrs by MTS assay; assay type: functional, cell-based; details: A-375, 48 h
MDA-MB-435S = assay: Antiproliferative activity against human MDA-MB-435S cells after 48 hrs by MTS assay; assay type: functional, cell-based
[28] = Volume of distribution in Balb/c nude mouse at 1 mg/kg, iv; assay type: ADME, organism-based; details: in vivo
HepG2 = assay: Antiproliferative activity against human HepG2 cells after 48 hrs by MTS assay; assay type: functional, cell-based; details: HepG2, 48 h
MDA-MB-231 [29] = assay: Antiproliferative activity against human MDA-MB-231 cells after 48 hrs by MTS assay; assay type: functional, cell-based; details: MDA-MB-231, 48 h
SK-MEL-30 = assay: Antiproliferative activity against human SK-MEL-30 cells after 48 hrs by MTS assay; assay type: functional, cell-based; details: SK-MEL-30, 48 h
MDA-MB-231 [30] = assay: Antitumor activity against human MDA-MB-231 cells xenografted in Balb/c nude mouse assessed as tumor growth inhibition at 5 mg/kg, iv administered once daily for 13 days measured 6 hrs post last dose relative to control; assay type: functional; details: MDA-MB-231, iv, read-out: TGI; summary of the method: as §3
BGC-823 = assay: Antiproliferative activity against human BGC823 cells after 48 hrs by MTS assay; assay type: functional, cell-based; details: BGC-823, 48 h
MDA-MB-231 [31] = assay: Induction of methuosis in human MDA-MB-231 cells assessed as increase in vacuole formation at 1 uM after 24 hrs by phase contrast microscopic analysis relative to control; assay type: functional
Mus musculus [32] = assay: Toxicity in Balb/c nude mouse xenografted with human MDA-MB-231 cells assessed as body weight loss at 5 to 20 mg/kg, iv administered once daily for 13 days measured daily during compound dosing; details: in vivo, 312 h
HCT-116 = assay: Antiproliferative activity against human HCT116 cells after 48 hrs by MTS assay; assay type: functional, cell-based; details: HCT-116, 48 h

Cc1ccc(NC(=O)c2cccc(C(F)(F)F)c2)cc1Nc1cc(-c2cccnc2)nc2[nH]ccc12.Cl
Activity (Mus musculus [1]): Non-Toxic
Activity (Mus musculus [2]): Non-Toxic
Activity (Mus musculus [3]): Non-Toxic
Activity (Mus musculus [4]): Non-Toxic

Cc1ccc(NC(=O)c2cccc(C(F)(F)F)c2)cc1Nc1cc(-c2cccnc2)nc2[nH]ccc12 [listing 1 of 2 here]
Activity (MDA-MB-231 [5]): Active
Activity (MDA-MB-231 [6]): Active
Activity (MDA-MB-231 [7]): inactive
TGI (MDA-MB-231 [8]): Dose-dependent effect
Activity (MDA-MB-231 [9]): Active
Activity (MDA-MB-231 [10]): Active
Activity (MDA-MB-231 [11]): Active
Activity (MDA-MB-231 [12]): inactive
Activity (MDA-MB-231 [13]): inactive
Activity (MDA-MB-231 [14]): inactive
Activity (MDA-MB-231 [15]): inactive
Activity (MDA-MB-231 [16]): Active
Activity (MDA-MB-231 [17]): Active
Activity (MDA-MB-231 [18]): Active
Activity (MDA-MB-231 [19]): Active
Activity (MDA-MB-231 [20]): inactive
Activity (MDA-MB-231 [21]): Active
Activity (MDA-MB-231 [22]): Active
Activity (MDA-MB-231 [23]): Dose-dependent effect

Cc1ccc(NC(=O)c2cccc(C(F)(F)F)c2)cc1Nc1cc(-c2cccnc2)nc2[nH]ccc12 [listing 2 of 2 here]
half-life [24]: 8.74 h
IC50 (SK-MEL-28): 1370 nM
Activity (MDA-MB-231 [25]): 100%
inhibition in vivo at 20 mg/kg (MDA-MB-231 [26]): 60.1%
IC50 (MCF7): 2610 nM
clearance [27]: 36.5 mL/min/kg
IC50 (A549): 1890 nM
IC50 (MCF-10A): > 10000 nM
IC50 (A-375): 326 nM
IC50 (MDA-MB-435S): 2270 nM
Vd [28]: 15.5 L/kg
IC50 (HepG2): 1200 nM
IC50 (MDA-MB-231 [29]): 1570 nM
IC50 (SK-MEL-30): 1660 nM
inhibition in vivo at 5 mg/kg (MDA-MB-231 [30]): 25.9%
IC50 (BGC-823): 1570 nM
Activity (MDA-MB-231 [31]): 99.75%
Activity (Mus musculus [32]): Non-Toxic
IC50 (HCT-116): 1010 nM
